Measurements taken from ChEMBL document CHEMBL1124405, “Synthesis and copper-dependent antimycoplasmal activity of 1-amino-3-(2-pyridyl)isoquinoline derivatives. 2. Amidines” (1989).
Values after ≈ are worked out from the molar mass of the structure shown.

What was measured:
Type in all cases: functional
[1] = tested on: Mycoplasmoides gallisepticum; test: The anti-mycoplasmal activity was determined against Mycoplasma gallisepticum K514 with the addition of copper (40 uM CuSO4)
Method in brief: (§1)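 Broth-dilution MIC in modified Adler medium at pH 8.0, with heat-inactivated horse serum, benzylpenicillin and phenol red. CuSO4 was added to a final 40 μM. Compounds were in DMSO (final 1.25%) and tested in serial 2-fold dilutions, in duplicate, up to 100 μM. Each tube (3 mL) received 1 mL of fresh culture (A660 0.22, pH 6.8) and was incubated at 37 °C for 24 h. MIC was the lowest concentration without indicator color change.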

[2] = tested on: Mycoplasmoides gallisepticum; test: The anti-mycoplasmal activity was determined against Mycoplasma gallisepticum K514 without the addition of copper
Method in brief: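 No copper was added; the medium's copper was below 3 μM. The medium was modified Adler at pH 8.0, with horse serum, benzylpenicillin and phenol red. Compounds were in DMSO (final 1.25%) and tested in serial 2-fold duplicate dilutions up to 100 μM. Each tube held 3 mL of medium plus 1 mL of fresh culture (A660 0.22) and was incubated at 37 °C for 24 h. MIC was the lowest concentration preventing phenol red color change.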

[3] = tested on: Mycoplasmoides gallisepticum; test: The anti-mycoplasmal activity against Mycoplasma gallisepticum K514 with the addition of copper at 40 uM CuSO4; method in brief: as §1

Row | MIC [1] [µM] | MIC [2] [µM] | MIC [3] [µM] | Compound
1 | 0.104 (≈ 0.0369 µg/mL) | 0.78 (≈ 0.276 µg/mL) | – | COc1ccc(C(=N)Nc2nc(-c3ccccn3)cc3ccccc23)cc1
2 | 0.0325 (≈ 0.0106 µg/mL) | 0.39 (≈ 0.127 µg/mL) | – | N=C(Nc1nc(-c2ccccn2)cc2ccccc12)c1ccccn1
3 | 0.039 (≈ 0.0127 µg/mL) | 0.39 (≈ 0.127 µg/mL) | – | N=C(Nc1nc(-c2ccccn2)cc2ccccc12)c1ccncc1
4 | 0.0325 (≈ 0.0106 µg/mL) | 0.195 (≈ 0.0636 µg/mL) | – | N=C(Nc1nc(-c2ccccn2)cc2ccccc12)c1ncccn1
5 | 0.0488 (≈ 0.0165 µg/mL) | 0.78 (≈ 0.264 µg/mL) | – | Cc1cccc(C(=N)Nc2nc(-c3ccccn3)cc3ccccc23)c1
6 | – | > 500 | 250 (≈ 49.6 µg/mL) | N=C(Nc1ccccn1)c1ccccn1
7 | 0.0634 (≈ 0.0206 µg/mL) | 0.195 (≈ 0.0633 µg/mL) | – | N=C(Nc1nc(-c2ccccn2)cc2ccccc12)c1ccccc1
8 | – | 700 | – | CUPRIC SULFATE
9 | 0.078 (≈ 0.0276 µg/mL) | 1.56 (≈ 0.553 µg/mL) | – | COc1cccc(C(=N)Nc2nc(-c3ccccn3)cc3ccccc23)c1
10 | 0.78 (≈ 0.307 µg/mL) | > 10 | – | N=C(Nc1nc(-c2ccccn2)cc2ccccc12)c1ccc(Cl)c(Cl)c1
11 | – | 452 (≈ 100 µg/mL) | 0.45 (≈ 0.0996 µg/mL) | Nc1nc(-c2ccccn2)cc2ccccc12
12 | 0.065 (≈ 0.0221 µg/mL) | 0.39 (≈ 0.132 µg/mL) | – | Cc1cc(C(=N)Nc2nc(-c3ccccn3)cc3ccccc23)ccn1
13 | – | 0.195 (≈ 0.0691 µg/mL) | 0.0455 (≈ 0.0161 µg/mL) | Cc1cc(C)nc(C(=N)Nc2nc(-c3ccccn3)cc3ccccc23)n1
14 | 0.195 (≈ 0.07 µg/mL) | 6.25 (≈ 2.24 µg/mL) | – | N=C(Nc1nc(-c2ccccn2)cc2ccccc12)c1ccc(Cl)cc1
15 | 0.1 (≈ 0.0916 µg/mL) | 0.1 (≈ 0.0916 µg/mL) | – | CC[C@H]1OC(=O)C[C@@H](O)[C@H](C)[C@@H](O[C@@H]2O[C@H](C)[C@@H](O[C@H]3C[C@@](C)(O)[C@@H](O)[C@H](C)O3)[C@H](N(C)C)[C@H]2O)[C@@H](CC=O)C[C@@H](C)C(=O)/C=C/C(C)=C/[C@@H]1CO[C@@H]1O[C@H](C)[C@@H](O)[C@@H](OC)[C@H]1OC [TYLOSIN]
16 | 0.195 (≈ 0.07 µg/mL) | 6.25 (≈ 2.24 µg/mL) | – | N=C(Nc1nc(-c2ccccn2)cc2ccccc12)c1cccc(Cl)c1
17 | 0.0683 (≈ 0.0231 µg/mL) | 0.78 (≈ 0.264 µg/mL) | – | Cc1ccc(C(=N)Nc2nc(-c3ccccn3)cc3ccccc23)cc1
18 | > 100 | > 100 | – | Cc1cccc2c(NC(=N)c3ccccn3)nc(-c3ccccc3)cc12
19 | 0.039 (≈ 0.0127 µg/mL) | 0.195 (≈ 0.0636 µg/mL) | – | N=C(Nc1nc(-c2ccccn2)cc2ccccc12)c1cnccn1
20 | 0.065 (≈ 0.0221 µg/mL) | 0.39 (≈ 0.132 µg/mL) | – | Cc1cccc(C(=N)Nc2nc(-c3ccccn3)cc3ccccc23)n1
